Experimental data taken from ChEMBL document CHEMBL5042498, “Development of 3-(4-Chlorophenyl)-1-(phenethyl)urea Analogues as Allosteric Modulators of the Cannabinoid Type-1 Receptor: RTICBM-189 is Brain Penetrant and Attenuates Reinstatement of Cocaine-Seeking Behavior” (J Med Chem, 2022).

How the values were obtained:
[1] = biological target: Cannabinoid receptor 2 (Homo sapiens) (UniProt P34972); test: Agonist activity at human CB2 receptor CP55940-stimulated calcium mobilization at 10 uM incubated for 15 mins FLIPR assay relative to control; format: functional
Outline: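 CB2 agonist screen in CHO-RD-HGA16 cells stably expressing human CB2, loaded with Calcium 5 dye for 45 min at 37 °C. Cells were pretreated 15 min with vehicle, then the test compound was added at a single concentration. Fluorescence was read on FLIPR every 1 s for 90 s (485/525 nm). Response is expressed as % of CP55,940 Emax.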

Cannabinoid receptor 1 [2] = biological target: T1, Cannabinoid receptor 1 (Homo sapiens, UniProt P21554); test: Allosteric antagonist activity against human CB1 receptor expressed in HEK293 cells membrane measured after 60 mins by [35S]GTPgammaS binding assay; format: functional, cell membranes
Outline: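 Membranes from HEK293 cells expressing hCB1 are used in assay buffer (50 mM Tris, 3 mM MgCl2, 0.2 mM EGTA, 100 mM NaCl, 1 mg/ml BSA, pH 7.4). They are preincubated 10 min, then incubated 60 min at 30 °C with 30 μM GDP, 0.1 nM [35S]GTPγS, 100 nM CP55,940 and serially diluted compound (0.1% DMSO final). Nonspecific binding is set with 30 μM unlabeled GTPγS. Reactions are filtered. Data are normalized to CP55,940 alone and fitted by 3-parameter regression; mean of ≥3 experiments in duplicate.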

Cannabinoid receptor 1 [3] = biological target: T1, Cannabinoid receptor 1; test: Antagonist activity at N-terminal tagged human CB1 receptor transfected with HEK293 cells assessed as forskolin-stimulated cAMP level in presence of CP55940 by BRET assay; format: functional, cell-based
Outline: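 HEK293 cells stably expressing hCB1 (3HA-tagged at Otago, untagged at RTI) are transiently transfected with the CAMYEL BRET cAMP sensor. Cells are serum-starved 30 min and given 5 μM coelenterazine H final. Compound dilutions are added together with 5 μM forskolin and 1 μM CP55,940. BRET (460/535) is read for about 20 min at 37 °C.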

Cannabinoid receptor 1 [4] = biological target: T1, Cannabinoid receptor 1; test: Allosteric antagonist activity at human CB1 receptor expressed in CHO-RD-HGA16 cells overexpressing Galpha16 assessed as inhibition of CP55940-stimulated calcium mobilization incubated for 15 mins FLIPR assay; format: functional, cell-based
[5] = biological target: Cannabinoid receptor 2 (Homo sapiens) (UniProt P34972); test: Antagonist activity at human CB2 receptor CP55940-stimulated calcium mobilization incubated for 15 mins FLIPR assay; format: functional; design: concentration or dose not given beside the values
Outline: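 CB2 antagonist screen in human CB2 CHO-RD-HGA16 cells loaded with Calcium 5 dye. Cells were pretreated 15 min at 37 °C with the test compound at a single concentration (10 μM), then challenged with CP55,940 at its EC80 during the FLIPR read (90 s, 485/525 nm). Response is expressed as % inhibition of the CP55,940 EC80 signal.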

Cannabinoid receptor 1 [6] = biological target: T1, Cannabinoid receptor 1; test: Agonist activity at human CB1 receptor CP55940-stimulated calcium mobilization at 10 uM incubated for 15 mins FLIPR assay relative to control; format: functional
[7] = Metabolic stability in rat liver microsomes assessed as clearance in presence of NADPH measured upto 45 mins by LC-MS/MS analysis; format: ADME, Microsome; settings: 0.75 h
Outline: (§1)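 Rat liver microsomes (0.5 mg/mL protein) in 100 mM potassium phosphate, pH 7.4, at 37 °C with 1 mM NADPH. Samples were taken at 0, 5, 15, 30 and 45 min, quenched with acetonitrile and analysed by LC/MS/MS. Half-life and clearance were derived from two independent experiments in duplicate.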

[8] = Metabolic stability in rat liver microsomes assessed as half life in presence of NADPH measured upto 45 mins by LC-MS/MS analysis; format: ADME, Microsome; settings: 0.75 h; outline: as §1

Cannabinoid receptor 2 (Homo sapiens), sequence (P34972 whole entry): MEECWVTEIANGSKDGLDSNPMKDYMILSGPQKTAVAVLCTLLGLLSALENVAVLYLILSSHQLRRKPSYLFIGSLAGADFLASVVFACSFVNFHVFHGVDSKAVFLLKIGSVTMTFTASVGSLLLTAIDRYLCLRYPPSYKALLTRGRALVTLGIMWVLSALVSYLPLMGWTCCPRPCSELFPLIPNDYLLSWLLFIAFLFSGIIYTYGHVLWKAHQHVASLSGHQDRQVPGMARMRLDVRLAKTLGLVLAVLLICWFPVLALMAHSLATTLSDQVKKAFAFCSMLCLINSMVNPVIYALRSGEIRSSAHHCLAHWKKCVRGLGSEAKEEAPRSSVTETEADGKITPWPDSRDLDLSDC
T1 sequence (P21554 whole entry): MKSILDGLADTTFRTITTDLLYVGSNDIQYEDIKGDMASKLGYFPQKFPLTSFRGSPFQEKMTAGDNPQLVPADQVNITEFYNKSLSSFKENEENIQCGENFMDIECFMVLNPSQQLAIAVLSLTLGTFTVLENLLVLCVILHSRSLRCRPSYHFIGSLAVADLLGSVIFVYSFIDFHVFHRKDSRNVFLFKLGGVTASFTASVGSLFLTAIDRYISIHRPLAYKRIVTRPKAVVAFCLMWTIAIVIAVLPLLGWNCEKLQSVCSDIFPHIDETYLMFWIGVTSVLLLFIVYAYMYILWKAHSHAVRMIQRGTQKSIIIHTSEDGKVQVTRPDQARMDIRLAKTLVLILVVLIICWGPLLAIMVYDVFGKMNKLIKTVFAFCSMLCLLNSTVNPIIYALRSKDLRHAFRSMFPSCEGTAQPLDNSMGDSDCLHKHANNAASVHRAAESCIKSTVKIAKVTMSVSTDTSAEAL

| SMILES | Emax [1] | IC50 (Cannabinoid receptor 1 [2]) | IC50 (Cannabinoid receptor 1 [3]) | IC50 (Cannabinoid receptor 1 [4]) | Activity [5] | Emax (Cannabinoid receptor 1 [6]) | CLH [7] | t1/2 [8] |
| --- | --- | --- | --- | --- | --- | --- | --- | --- |
| O=C(NCCc1ccc([N+](=O)[O-])cc1)Nc1ccc(Cl)cc1 | < 20% | 2950 nM | 1780 nM | 85.1 nM | < 35% | < 30% |  |  |
| O=C(NCCc1cc(Cl)cc(Cl)c1)Nc1ccc(Cl)cc1 | < 20% | 1740 nM | 4370 nM | 24 nM | < 35% |  |  |  |
| O=C(NCCc1cccc(F)c1)Nc1ccc(Cl)cc1 | < 20% | 6760 nM | 1350 nM | 51.3 nM | < 35% | < 30% |  |  |
| O=C(NCCc1ccc(N2CCCCC2)cc1)Nc1ccc(Cl)cc1 | < 20% |  |  | 912 nM | < 35% |  |  |  |
| O=C(NCCc1ccc(O)cc1)Nc1ccc(Cl)cc1 | < 20% |  |  | > 10000 nM | < 35% | < 30% |  |  |
| CS(=O)(=O)c1ccc(CCNC(=O)Nc2ccc(Cl)cc2)cc1 | < 20% |  |  | > 10000 nM | < 35% | < 30% |  |  |
| Cc1cc(C)cc(CCNC(=O)Nc2ccc(Cl)cc2)c1 | < 20% | 6610 nM | 6610 nM | 28.8 nM | < 35% |  |  |  |
| Cc1ccc(CCNC(=O)Nc2ccc(Cl)cc2)cc1C | < 20% | 2570 nM | 1150 nM | 47.9 nM | < 35% |  |  |  |
| O=C(NCCc1ccccc1C(F)(F)F)Nc1ccc(Cl)cc1 | < 20% | 4270 nM | 3240 nM | 126 nM | < 35% | < 30% |  |  |
| O=C(NCCc1ccccc1Cl)Nc1ccc(Cl)cc1 | < 20% |  |  | 229 nM | < 35% | < 30% |  |  |
| O=C(NCCc1ccc(Cl)cc1)Nc1ccc(Cl)cc1 | < 20% |  |  | 162 nM | < 35% | < 30% |  |  |
| COc1cccc(CCNC(=O)Nc2ccc(Cl)cc2)c1 | < 20% | 12300 nM | 7760 nM | 447 nM | < 35% | < 30% |  |  |
| O=C(NCCc1c(F)c(F)c(F)c(F)c1F)Nc1ccc(Cl)cc1 | < 20% |  |  | 32.4 nM | < 35% | < 30% |  |  |
| O=C(NCCc1c(F)cc(F)cc1F)Nc1ccc(Cl)cc1 | < 20% |  |  | 79.4 nM | < 35% | < 30% |  |  |
| COc1ccccc1CCNC(=O)Nc1ccc(Cl)cc1 | < 20% |  |  | 1580 nM | < 35% | < 30% |  |  |
| COc1cc(CCNC(=O)Nc2ccc(Cl)cc2)ccc1O | < 20% |  |  | > 10000 nM | < 35% | < 30% |  |  |
| O=C(NCCc1ccc(Cl)cc1Cl)Nc1ccc(Cl)cc1 | < 20% |  |  | 166 nM | < 35% | < 30% |  |  |

| SMILES | Emax [1] | IC50 (Cannabinoid receptor 1 [2]) | IC50 (Cannabinoid receptor 1 [3]) | IC50 (Cannabinoid receptor 1 [4]) | Activity [5] | Emax (Cannabinoid receptor 1 [6]) | CLH [7] | t1/2 [8] |
| --- | --- | --- | --- | --- | --- | --- | --- | --- |
| COc1cc(CCNC(=O)Nc2ccc(Cl)cc2)cc(OC)c1 | < 20% |  |  | 1070 nM | < 35% | < 30% |  |  |
| O=C(NCCc1ccc(-c2ccccc2)cc1)Nc1ccc(Cl)cc1 | < 20% |  |  | 871 nM | < 35% | < 30% |  |  |
| O=C(NCCc1ccc(C(F)(F)F)cc1)Nc1ccc(Cl)cc1 | < 20% |  |  | 178 nM | < 35% | < 30% |  |  |
| O=C(NCCc1ccccc1)Nc1ccc(Cl)cc1 | < 20% | 6760 nM | 3470 nM | 186 nM | < 35% |  |  |  |
| O=C(NCCc1c(F)cccc1Cl)Nc1ccc(Cl)cc1 | < 20% |  |  | 398 nM | < 35% | < 30% |  |  |
| O=C(NCCc1ccccc1F)Nc1ccc(Cl)cc1 | < 20% |  |  | 170 nM | < 35% | < 30% |  |  |
| N#Cc1cccc(CCNC(=O)Nc2ccc(Cl)cc2)c1 | < 20% | 832 nM | 871 nM | 145 nM | < 35% |  |  |  |
| N#Cc1ccc(CCNC(=O)Nc2ccc(Cl)cc2)cc1 | < 20% |  |  | 437 nM | < 35% | < 30% |  |  |
| O=C(NCCc1cccc(Br)c1)Nc1ccc(Cl)cc1 | < 20% | 3470 nM | 724 nM | 32.4 nM | < 35% |  |  |  |
| O=C(NCCc1cccc(OC(F)(F)F)c1)Nc1ccc(Cl)cc1 | < 20% | 7940 nM | 10700 nM | 93.3 nM | < 35% |  |  |  |
| Cc1ccc(CCNC(=O)Nc2ccc(Cl)cc2)cc1 | < 20% | 13800 nM | 2040 nM | 135 nM | < 35% | < 30% |  |  |
| CN(C)c1ccc(CCNC(=O)Nc2ccc(Cl)cc2)cc1 | < 20% |  |  | 257 nM | < 35% | < 30% |  |  |
| Cc1cccc(CCNC(=O)Nc2ccc(Cl)cc2)c1 | < 20% | 3020 nM | 912 nM | 41.7 nM | < 35% | < 30% | 102 µL/min/mg | 13.7 min |
| CN(C)c1cccc(CCNC(=O)Nc2ccc(Cl)cc2)c1 | < 20% |  |  | 1620 nM | < 35% | < 30% |  |  |
| O=C(NCCc1ccc(Br)cc1)Nc1ccc(Cl)cc1 | < 20% |  |  | 148 nM | < 35% | < 30% |  |  |
| COc1ccc(CCNC(=O)Nc2ccc(Cl)cc2)cc1OC | < 20% | > 10000 nM | > 10000 nM | 1780 nM | < 35% | < 30% |  |  |
| O=C(NCCc1cccc(C(F)(F)F)c1)Nc1ccc(Cl)cc1 | < 20% | 1290 nM | 676 nM | 28.8 nM | < 35% | < 30% | 90 µL/min/mg | 15.5 min |
